Laboratory results from ChEMBL document CHEMBL1122463, “2,3-dihydro-3-(1-pyrryl)spiro[benzofuran-2,4'-piperidine]s and 2,3-dihydro-3-(1-pyrryl)spiro[benzofuran-2,3'-pyrrolidine]s: novel antihypertensive agents” (1983).
Where “and” joins values, the source holds several entries; their conditions need not be identical. Equal entries are not always repeated.

Tests used:
Canis familiaris [1] = assay: Hemodynamic effect in sinoaortic- deafferented hypertensive dog measured as cardiac output after 60 min of 10 mg/kg
Canis familiaris [2] = assay: Hemodynamic effect in sinoaortic- deafferented hypertensive dog measured as left ventricular pressure after 0 min of 10 mg/kg
Canis familiaris [3] = assay: effect of compound at a dose of 10 mg/kg iv, on standard cardiovascular in anesthetized normotensive dogs before administration of isoproterenol.; assay type: functional, Canis lupus familiaris, Heart
Procedure, shortened: (§1)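 Bilateral vagotomy was performed. BP was recorded via a femoral artery, with iv dosing via a femoral vein; BP and heart rate were recorded continuously. Each iv challenge was given twice before test drug and once after. Challenge doses were epinephrine and norepinephrine 0.5–1.0 μg/kg, and isoproterenol and carbachol 0.25 μg/kg.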

Canis familiaris [4] = assay: Hemodynamic effect in sinoaortic- deafferented hypertensive dog measured as mean arterial BP after 5 min of 5 mg/kg dose; assay type: functional, Canis lupus familiaris
Rattus norvegicus [5] = assay: Oral hypotensive activity in spontaneously hypertensive rats by using tail-cuff method measured as change in systolic BP at the dose of 50 mg/kg po.; assay type: functional, Blood
Procedure, shortened: (§2)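 Okamoto-Aoki strain spontaneously hypertensive rats. Compounds were suspended in distilled water with Tween 80 and given orally every day at 50, 30, 10 or 3 mg/kg. Systolic BP was measured by tail-cuff plethysmography on day 1 (predose and 2 h), day 3 (predose and 2 h) and day 5 (predose, 2 and 4 h). The screen used 4 rats; dose-response used 4–8 rats per dose.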

Canis familiaris [6] = assay: effect of compound at a dose of 10 mg/kg iv, on standard cardiovascular in anesthetized normotensive dogs after administration of norepinephrine.; assay type: functional, Canis lupus familiaris, Heart
Procedure, shortened: as §1

Canis familiaris [7] = assay: effect of compound at a dose of 10 mg/kg iv, on standard cardiovascular in anesthetized normotensive dogs after administration of carbachol.; assay type: functional, Canis lupus familiaris, Heart
Procedure, shortened: as §1

Canis familiaris [8] = assay: Hemodynamic effect in sinoaortic- deafferented hypertensive dog measured as left ventricular pressure after 60 min of 10 mg/kg
Canis familiaris [9] = assay: Hemodynamic effect in sinoaortic- deafferented hypertensive dog measured as left ventricular pressure after 5 min of 10 mg/kg
Rattus norvegicus [10] = species: Rattus norvegicus; assay: Hypotensive activity in renal hypertensive rats by using tail-cuff method measured as change in BP on day/h postdrug; assay type: functional, Blood
Procedure, shortened: (§3)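 Renal hypertension made in male Sprague-Dawley rats (Grollman modification). Under pentobarbital (50 mg/kg ip), the right kidney was removed and silk sutures tied around both poles of the left kidney to constrict it. After 3 weeks, rats with systolic BP >150 mmHg were used. Compound given po daily to 4 rats. Systolic BP by tail-cuff plethysmography at the listed day/hour after dosing.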

Canis familiaris [11] = assay: effect of compound at a dose of 10 mg/kg iv, on standard cardiovascular in anesthetized normotensive dogs before administration of norepinephrine.; assay type: functional, Canis lupus familiaris, Heart
Procedure, shortened: as §1

Canis familiaris [12] = assay: effect of compound at a dose of 10 mg/kg iv, on standard cardiovascular in anesthetized normotensive dogs after administration of tyramine.; assay type: functional, Canis lupus familiaris, Heart
Canis familiaris [13] = assay: Hemodynamic effect in sinoaortic- deafferented hypertensive dog measured as left ventricular pressure after 30 min of 10 mg/kg
Canis familiaris [14] = assay: Hemodynamic effect in sinoaortic- deafferented hypertensive dog measured as heart rate after 0 min of 5 mg/kg dose; assay type: functional, Canis lupus familiaris
Rattus norvegicus [15] = species: Rattus norvegicus; assay: Oral hypotensive activity in spontaneously hypertensive rats by using tail-cuff method measured as change in systolic BP; assay type: functional, Blood
Procedure, shortened: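 Okamoto-Aoki spontaneously hypertensive rats. Compound suspended in distilled water with Tween 80, given po daily, screening dose 50 mg/kg, dose-response at 50, 30, 10 or 3 mg/kg unless stated. Systolic BP by tail-cuff plethysmography on day 1 predose and 2 h, day 3 predose and 2 h, and day 5 predose, 2 and 4 h. Reported as peak decrease on day 3 (or day 5) at 2 h ± SEM. n = 4 in screen, 4–8 per dose.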

Canis familiaris [16] = assay: Mean heart rate after administration at a dose of 10 mg/kg iv.; assay type: functional, Canis lupus familiaris
Canis familiaris [17] = assay: effect of compound at a dose of 10 mg/kg iv, on standard cardiovascular in anesthetized normotensive dogs before administration of carbachol.; assay type: functional, Canis lupus familiaris, Heart
Procedure, shortened: as §1

Rattus norvegicus [18] = assay: Oral hypotensive activity in spontaneously hypertensive rats by using tail-cuff method measured as change in systolic BP at the dose of 30 mg/kg po.; assay type: functional, Blood
Procedure, shortened: as §2

Canis familiaris [19] = assay: effect of compound at a dose of 10 mg/kg iv, on standard cardiovascular in anesthetized normotensive dogs after administration of epinephrine.; assay type: functional, Canis lupus familiaris, Heart
Procedure, shortened: as §1

Canis familiaris [20] = assay: Mean arterial BP before administration at a dose of 10 mg/kg iv.; assay type: functional, Canis lupus familiaris
Canis familiaris [21] = assay: Mean heart rate before administration at a dose of 10 mg/kg iv.; assay type: functional, Canis lupus familiaris
Rattus norvegicus [22] = species: Rattus norvegicus; assay: hypotensive activity in renal hypertensive rats by using tail-cuff method measured as initial BP; assay type: functional, Blood
Procedure, shortened: (§4)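 Renal hypertension (modified Grollman) was made in male Sprague-Dawley rats under pentobarbital sodium 50 mg/kg ip. The right kidney was removed, and silk sutures around both poles of the left kidney constricted the parenchyma. After 3 weeks of stabilization, rats with systolic BP >150 mmHg were used. Compounds were given orally. Systolic BP was measured by tail-cuff predose and at the stated day/h after dosing.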

Canis familiaris [23] = assay: Hemodynamic effect in sinoaortic- deafferented hypertensive dog measured as heart rate after 30 min of 5 mg/kg dose; assay type: functional, Canis lupus familiaris
Canis familiaris [24] = assay: Mean arterial BP after administration at a dose of 10 mg/kg iv.; assay type: functional, Canis lupus familiaris
Canis familiaris [25] = assay: Hemodynamic effect in sinoaortic- deafferented hypertensive dog measured as cardiac output after 5 min of 10 mg/kg
Canis familiaris [26] = assay: Hemodynamic effect in sinoaortic- deafferented hypertensive dog measured as mean arterial BP after 30 min of 5 mg/kg dose; assay type: functional, Canis lupus familiaris
Canis familiaris [27] = assay: Hemodynamic effect in sinoaortic- deafferented hypertensive dog measured as heart rate after 60 min of 5 mg/kg dose; assay type: functional, Canis lupus familiaris
Canis familiaris [28] = assay: Hemodynamic effect in sinoaortic- deafferented hypertensive dog measured as mean arterial BP after 60 min of 5 mg/kg dose; assay type: functional, Canis lupus familiaris
Canis familiaris [29] = assay: Hemodynamic effect in sinoaortic- deafferented hypertensive dog measured as cardiac output after 30 min of 10 mg/kg
Canis familiaris [30] = assay: Hemodynamic effect in sinoaortic- deafferented hypertensive dog measured as heart rate after 5 min of 5 mg/kg dose; assay type: functional, Canis lupus familiaris
Canis familiaris [31] = assay: Hemodynamic effect in sinoaortic- deafferented hypertensive dog measured as mean arterial BP after 0 min of 5 mg/kg dose; assay type: functional, Canis lupus familiaris
Canis familiaris [32] = assay: effect of compound at a dose of 10 mg/kg iv, on standard cardiovascular in anesthetized normotensive dogs before administration of tyramine.; assay type: functional, Canis lupus familiaris, Heart
Canis familiaris [33] = assay: Hemodynamic effect in sinoaortic- deafferented hypertensive dog measured as cardiac output after 0 min of 10 mg/kg
Canis familiaris [34] = assay: effect of compound at a dose of 10 mg/kg iv, on standard cardiovascular in anesthetized normotensive dogs before administration of epinephrine.; assay type: functional, Canis lupus familiaris, Heart
Procedure, shortened: as §1

Canis familiaris [35] = assay: effect of compound at a dose of 10 mg/kg iv, on standard cardiovascular in anesthetized normotensive dogs after administration of isoproterenol.; assay type: functional, Canis lupus familiaris, Heart
Procedure, shortened: as §1

Rattus norvegicus [36] = species: Rattus norvegicus; assay: Hypotensive activity in renal hypertensive rats by using tail-cuff method measured as BP on day/h postdrug; assay type: functional, Blood
Procedure, shortened: as §3

Rattus norvegicus [37] = species: Rattus norvegicus; assay: hypotensive activity in renal hypertensive rats by using tail-cuff method measured as BP on day/h postdrug; assay type: functional, Blood
Procedure, shortened: as §4

Rattus norvegicus [38] = species: Rattus norvegicus; assay: Oral hypotensive activity in spontaneously hypertensive rats by using tail-cuff method measured as the initial BP; assay type: functional, Blood
Procedure, shortened: as §2

Rattus norvegicus [39] = assay: Oral hypotensive activity in spontaneously hypertensive rats by using tail-cuff method measured as change in systolic BP at the dose of 10 mg/kg po.; assay type: functional, Blood
Procedure, shortened: (§5)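 SHR of the Okamoto-Aoki strain, dosed orally every day with compound suspended in distilled water with Tween 80. Systolic pressure was taken by tail-cuff plethysmography on day 1 (predose, 2 h), day 3 (predose, 2 h) and day 5 (predose, 2 and 4 h). Initial BP is the pretreatment systolic pressure, with 4–8 rats per dose in the dose-response screen.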

Rattus norvegicus [40] = assay: Oral hypotensive activity in spontaneously hypertensive rats by using tail-cuff method measured as change in systolic BP at the dose of 25 mg/kg po.; assay type: functional, Blood
Procedure, shortened: as §5

CCN1CCC2(CC1)Oc1ccccc1C2n1cccc1 (stereo not drawn)
Cardiac output (Canis familiaris [1]): 1600 mL/min
dP/dt (Canis familiaris [2]): 27.2 1/Pmax
BP (Canis familiaris [3]): -34.3 mmHg
BP (Canis familiaris [4]): 121 mmHg
BP (Rattus norvegicus [5]): 187 mmHg
Delta blood pressure (Rattus norvegicus [5]): 71 mmHg
BP (Canis familiaris [6]): 66 mmHg
BP (Canis familiaris [7]): -37 mmHg
dP/dt (Canis familiaris [8]): 25.6 1/Pmax
dP/dt (Canis familiaris [9]): 20.3 1/Pmax
Delta blood pressure (Rattus norvegicus [10]): 31 mmHg and 52 mmHg and 49 mmHg and 46 mmHg and 33 mmHg
BP (Canis familiaris [11]): 56.7 mmHg
BP (Canis familiaris [12]): 84.3 mmHg
dP/dt (Canis familiaris [13]): 21.2 1/Pmax
Rate (Canis familiaris [14]): 170 beats min-1
Delta blood pressure (Rattus norvegicus [15]): 27 mmHg and 38 mmHg
Rate (Canis familiaris [16]): 126 beats min-1
BP (Canis familiaris [17]): -52 mmHg
BP (Rattus norvegicus [18]): 187 mmHg
Delta blood pressure (Rattus norvegicus [18]): 71 mmHg
BP (Canis familiaris [19]): 59.7 mmHg
BP (Canis familiaris [20]): 132.7 mmHg
Rate (Canis familiaris [21]): 167 beats min-1
BP (Rattus norvegicus [22]): 162 mmHg
Rate (Canis familiaris [23]): 126 beats min-1
BP (Canis familiaris [24]): 106.3 mmHg
Cardiac output (Canis familiaris [25]): 1600 mL/min
BP (Canis familiaris [26]): 98 mmHg
Rate (Canis familiaris [27]): 132 beats min-1
BP (Canis familiaris [28]): 103 mmHg
Cardiac output (Canis familiaris [29]): 1530 mL/min
Rate (Canis familiaris [30]): 134 beats min-1
BP (Canis familiaris [31]): 165 mmHg
BP (Canis familiaris [32]): 64.3 mmHg
Cardiac output (Canis familiaris [33]): 2120 mL/min
BP (Canis familiaris [34]): 44.8 mmHg
BP (Canis familiaris [35]): -39.3 mmHg
BP (Rattus norvegicus [36]): 110 mmHg
BP (Rattus norvegicus [37]): 131 mmHg and 113 mmHg and 116 mmHg and 129 mmHg
BP (Rattus norvegicus [38]): 180 mmHg and 214 mmHg

O=C(CCCN1CCC2(CC1)Oc1ccccc1C2n1cccc1)c1ccc(F)cc1 (stereo not drawn)
Delta blood pressure (Rattus norvegicus [15]): 37 mmHg
BP (Rattus norvegicus [38]): 199 mmHg

CCCN1CCC2(CC1)Oc1ccccc1C2n1cccc1 (stereo not drawn)
Delta blood pressure (Rattus norvegicus [15]): 14 mmHg
BP (Rattus norvegicus [38]): 177 mmHg

N/C(=N\O)N1CCC2(CC1)Oc1ccccc1C2n1cccc1 (stereo not drawn)
Delta blood pressure (Rattus norvegicus [15]): 24 mmHg
BP (Rattus norvegicus [38]): 209 mmHg

c1ccc2c(c1)OC1(CCNCC1)C2n1cccc1 (stereo not drawn)
BP (Rattus norvegicus [39]): 198 mmHg
Delta blood pressure (Rattus norvegicus [39]): 33 mmHg
BP (Rattus norvegicus [5]): 189 mmHg
Delta blood pressure (Rattus norvegicus [5]): 43 mmHg
BP (Rattus norvegicus [40]): 200 mmHg
Delta blood pressure (Rattus norvegicus [40]): 49 mmHg

c1ccc(CCN2CCC3(CC2)Oc2ccccc2C3n2cccc2)cc1 (stereo not drawn)
BP (Rattus norvegicus [38]): 203 mmHg and 180 mmHg and 176 mmHg
